Source: ChEMBL document CHEMBL1140232, “Surprising alteration of antibacterial activity of 5"-modified neomycin against resistant bacteria” (2008)
Values after ≈ are worked out from the molar mass of the structure shown.

How the values were obtained:
[1] = tested on: Escherichia coli; test: Antibacterial activity against aminoglycoside-susceptible Escherichia coli ATCC 25922 after 12 to 18 hrs; type: functional
Procedure, shortened: (§1)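 Broth microdilution. Bacterial suspension adjusted with broth to absorbance 0.08–0.1 at 625 nm, diluted further in broth, and mixed in wells with 2-fold serial dilutions of compound. Plates incubated at 35°C for 12–18 h. MIC is the lowest concentration inhibiting growth; each determination repeated at least three times.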

[2] = tested on: Staphylococcus aureus; test: Antibacterial activity against aminoglycoside-susceptible Staphylococcus aureus ATCC 25923 after 12 to 18 hrs; type: functional; procedure, shortened: as §1
[3] = tested on: Escherichia coli; test: Antibacterial activity against aminoglycoside-susceptible Escherichia coli TG1 after 12 to 18 hrs; type: functional; procedure, shortened: as §1
[4] = tested on: Escherichia coli; test: Antibacterial activity against Escherichia coli TG1 pSF815 plasmid encoded for AAC(6')/APH(2') after 12 to 18 hrs; type: functional; procedure, shortened: as §1
[5] = tested on: Escherichia coli; test: Antibacterial activity against Escherichia coli TG1 pTZ19U-3 plasmid encoded for APH(3')-1 after 12 to 18 hrs; type: functional; procedure, shortened: as §1
[6] = tested on: Enterococcus; test: Activity of Enterococcus APH(3')-3a
[7] = tested on: Enterococcus; test: Ratio of kcat to Km of Enterococcus APH(3')-3a
[8] = tested on: Escherichia coli; test: Antibacterial activity against Escherichia coli TG1 pET28a plasmid encoded for APH(3')-3a after 12 to 18 hrs; type: functional; procedure, shortened: as §1

Structure (SMILES) | MIC [1] [µg/mL] | MIC [2] [µg/mL] | MIC [3] [µg/mL] | MIC [4] [µg/mL] | MIC [5] [µg/mL] | Km [6] [µM] | Vmax [6] [µmol/min/mg] | kcat [6] [s⁻¹] | kcat/Km [7] [×10⁴ /M/s] | MIC [8] [µg/mL]
NCc1cn(C[C@H]2O[C@@H](O[C@@H]3[C@@H](O)[C@H](N)C[C@H](N)[C@H]3O[C@H]3O[C@H](CN)[C@@H](O)[C@H](O)[C@H]3N)[C@H](O)[C@@H]2O[C@H]2O[C@@H](CN)[C@@H](O)[C@H](O)[C@H]2N)nn1 | 8 (≈ 11.5 µM) | 1 (≈ 1.44 µM) | 16 (≈ 23 µM) | 16 (≈ 23 µM) | 1000 (≈ 1440 µM) | 111 | 0.68 | 0.34 | 0.3 | 64 (≈ 92.1 µM)
NC[C@@H]1O[C@H](O[C@H]2[C@@H](O)[C@H](O[C@@H]3[C@@H](O)[C@H](N)C[C@H](N)[C@H]3O[C@H]3O[C@H](CN)[C@@H](O)[C@H](O)[C@H]3N)O[C@@H]2CNC(=O)c2cc(-c3ccccc3)nc3ccccc23)[C@H](N)[C@@H](O)[C@@H]1O | 8 (≈ 9.47 µM) | 4 (≈ 4.73 µM) | 8 (≈ 9.47 µM) | 16 (≈ 18.9 µM) | ≥ 2000 | 400 | 0.38 | 0.19 | 0.048 | 32 (≈ 37.9 µM)
NC[C@@H]1O[C@H](O[C@H]2[C@@H](O)[C@H](O[C@@H]3[C@@H](O)[C@H](N)C[C@H](N)[C@H]3O[C@H]3O[C@H](CN)[C@@H](O)[C@H](O)[C@H]3N)O[C@@H]2CNC(=O)[C@H]2CCCN2)[C@H](N)[C@@H](O)[C@@H]1O | 8 (≈ 11.3 µM) | 0.5 (≈ 0.703 µM) | 8 (≈ 11.3 µM) | 16 (≈ 22.5 µM) | ≥ 2000 | 70 | 0.72 | 0.36 | 0.51 | 64 (≈ 90 µM)
CCCCCCc1cn(C[C@H]2O[C@@H](O[C@@H]3[C@@H](O)[C@H](N)C[C@H](N)[C@H]3O[C@H]3O[C@H](CN)[C@@H](O)[C@H](O)[C@H]3N)[C@H](O)[C@@H]2O[C@H]2O[C@@H](CN)[C@@H](O)[C@H](O)[C@H]2N)nn1 | 32 (≈ 42.7 µM) | 4 (≈ 5.33 µM) | 8 (≈ 10.7 µM) | 16 (≈ 21.3 µM) | 500 (≈ 667 µM) | 127 | 0.75 | 0.38 | 0.3 | 32 (≈ 42.7 µM)
NC[C@@H]1O[C@H](O[C@H]2[C@@H](O)[C@H](O[C@@H]3[C@@H](O)[C@H](N)C[C@H](N)[C@H]3O[C@H]3O[C@H](CN)[C@@H](O)[C@H](O)[C@H]3N)O[C@@H]2Cn2cc(C3CCCCN3)nn2)[C@H](N)[C@@H](O)[C@@H]1O (stereo not given in full) | 8 (≈ 10.7 µM) | 2 (≈ 2.67 µM) | 16 (≈ 21.4 µM) | 16 (≈ 21.4 µM) | ≥ 2000 | 150 | 0.54 | 0.27 | 0.18 | 125 (≈ 167 µM)
NC[C@@H]1O[C@H](O[C@H]2[C@@H](O)[C@H](O[C@@H]3[C@@H](O)[C@H](N)C[C@H](N)[C@H]3O[C@H]3O[C@H](CN)[C@@H](O)[C@H](O)[C@H]3N)O[C@@H]2CNC(=O)[C@@H]2CCCN2)[C@H](N)[C@@H](O)[C@@H]1O | 16 (≈ 22.5 µM) | 0.5 (≈ 0.703 µM) | 16 (≈ 22.5 µM) | 16 (≈ 22.5 µM) | ≥ 2000 | 80 | 0.63 | 0.32 | 0.4 | 64 (≈ 90 µM)
NC[C@@H]1O[C@H](O[C@H]2[C@@H](O)[C@H](O[C@@H]3[C@@H](O)[C@H](N)C[C@H](N)[C@H]3O[C@H]3O[C@H](CN)[C@@H](O)[C@H](O)[C@H]3N)O[C@@H]2Cn2cc(CNC(=O)C3CCNCC3)nn2)[C@H](N)[C@@H](O)[C@@H]1O | 16 (≈ 19.9 µM) | 4 (≈ 4.96 µM) | 16 (≈ 19.9 µM) | 32 (≈ 39.7 µM) | ≥ 2000 | 171 | 0.41 | 0.21 | 0.12 | 64 (≈ 79.4 µM)
NC[C@@H]1O[C@@H](O[C@H]2[C@H](O)[C@@H](O[C@H]3O[C@H](CO)[C@@H](O)[C@H](N)[C@H]3O)[C@H](N)C[C@@H]2N)[C@@H](O)[C@H](O)[C@H]1O [KANAMYCIN A] |  |  |  |  |  | 8.2 | 6.96 | 3.48 | 42.4 | 125 (≈ 258 µM)
NCCCC[C@@H](N)C(=O)NC[C@H]1O[C@@H](O[C@@H]2[C@@H](O)[C@H](N)C[C@H](N)[C@H]2O[C@H]2O[C@H](CN)[C@@H](O)[C@H](O)[C@H]2N)[C@H](O)[C@@H]1O[C@H]1O[C@@H](CN)[C@@H](O)[C@H](O)[C@H]1N | 32 (≈ 43.1 µM) | 1 (≈ 1.35 µM) | 16 (≈ 21.6 µM) | 64 (≈ 86.3 µM) | ≥ 2000 | 75 | 0.7 | 0.35 | 0.47 | 64 (≈ 86.3 µM)
NC[C@@H]1O[C@H](O[C@H]2[C@@H](O)[C@H](O[C@@H]3[C@@H](O)[C@H](N)C[C@H](N)[C@H]3O[C@H]3O[C@H](CN)[C@@H](O)[C@H](O)[C@H]3N)O[C@@H]2CNC(=O)CCC(=O)O)[C@H](N)[C@@H](O)[C@@H]1O | 64 (≈ 89.7 µM) | 8 (≈ 11.2 µM) | 32 (≈ 44.8 µM) | 64 (≈ 89.7 µM) | ≥ 2000 | 53 | 0.86 | 0.43 | 0.81 | 250 (≈ 350 µM)
CN(C)Cc1cn(C[C@H]2O[C@@H](O[C@@H]3[C@@H](O)[C@H](N)C[C@H](N)[C@H]3O[C@H]3O[C@H](CN)[C@@H](O)[C@H](O)[C@H]3N)[C@H](O)[C@@H]2O[C@H]2O[C@@H](CN)[C@@H](O)[C@H](O)[C@H]2N)nn1 | 8 (≈ 11.1 µM) | 2 (≈ 2.77 µM) | 8 (≈ 11.1 µM) | 16 (≈ 22.1 µM) | ≥ 2000 | 120 | 0.65 | 0.33 | 0.28 | 64 (≈ 88.5 µM)
CCCCCCC(=O)NC[C@H]1O[C@@H](O[C@@H]2[C@@H](O)[C@H](N)C[C@H](N)[C@H]2O[C@H]2O[C@H](CN)[C@@H](O)[C@H](O)[C@H]2N)[C@H](O)[C@@H]1O[C@H]1O[C@@H](CN)[C@@H](O)[C@H](O)[C@H]1N | 16 (≈ 22 µM) | 4 (≈ 5.51 µM) | 8 (≈ 11 µM) | 16 (≈ 22 µM) | ≥ 2000 | 48 | 0.95 | 0.48 | 1 | 64 (≈ 88.2 µM)
NC[C@@H]1O[C@H](O[C@H]2[C@@H](O)[C@H](O[C@@H]3[C@@H](O)[C@H](N)C[C@H](N)[C@H]3O[C@H]3O[C@H](CN)[C@@H](O)[C@H](O)[C@H]3N)O[C@@H]2Cn2cc(CNC(=O)[C@@H]3CCCN3)nn2)[C@H](N)[C@@H](O)[C@@H]1O | 16 (≈ 20.2 µM) | 2 (≈ 2.53 µM) | 16 (≈ 20.2 µM) | 16 (≈ 20.2 µM) | ≥ 2000 | 175 | 0.4 | 0.2 | 0.14 | 64 (≈ 80.8 µM)
NC[C@@H]1O[C@H](O[C@H]2[C@@H](O)[C@H](O[C@@H]3[C@@H](O)[C@H](N)C[C@H](N)[C@H]3O[C@H]3O[C@H](CN)[C@@H](O)[C@H](O)[C@H]3N)O[C@@H]2CNC(=O)[C@@H](N)CO)[C@H](N)[C@@H](O)[C@@H]1O | 8 (≈ 11.4 µM) | 1 (≈ 1.43 µM) | 8 (≈ 11.4 µM) | 16 (≈ 22.8 µM) | ≥ 2000 | 42 | 1.01 | 0.51 | 1.2 | 32 (≈ 45.7 µM)
NCCCC[C@H](N)C(=O)NC[C@H]1O[C@@H](O[C@@H]2[C@@H](O)[C@H](N)C[C@H](N)[C@H]2O[C@H]2O[C@H](CN)[C@@H](O)[C@H](O)[C@H]2N)[C@H](O)[C@@H]1O[C@H]1O[C@@H](CN)[C@@H](O)[C@H](O)[C@H]1N | 16 (≈ 21.6 µM) | 2 (≈ 2.7 µM) | 16 (≈ 21.6 µM) | 32 (≈ 43.1 µM) | 125 (≈ 168 µM) | 78 | 0.79 | 0.4 | 0.51 | 32 (≈ 43.1 µM)
CNCc1cn(C[C@H]2O[C@@H](O[C@@H]3[C@@H](O)[C@H](N)C[C@H](N)[C@H]3O[C@H]3O[C@H](CN)[C@@H](O)[C@H](O)[C@H]3N)[C@H](O)[C@@H]2O[C@H]2O[C@@H](CN)[C@@H](O)[C@H](O)[C@H]2N)nn1 | 8 (≈ 11.3 µM) | 1 (≈ 1.41 µM) | 16 (≈ 22.6 µM) | 16 (≈ 22.6 µM) | ≥ 2000 | 100 | 0.72 | 0.36 | 0.36 | 125 (≈ 176 µM)
NC[C@@H]1O[C@H](O[C@H]2[C@@H](O)[C@H](O[C@@H]3[C@@H](O)[C@H](N)C[C@H](N)[C@H]3O[C@H]3O[C@H](CN)[C@@H](O)[C@H](O)[C@H]3N)O[C@@H]2CNC(=O)[C@H](N)CO)[C@H](N)[C@@H](O)[C@@H]1O | 8 (≈ 11.4 µM) | 1 (≈ 1.43 µM) | 8 (≈ 11.4 µM) | 16 (≈ 22.8 µM) | ≥ 2000 | 57 | 0.93 | 0.47 | 0.82 | 64 (≈ 91.3 µM)
C[C@@H](N)C(=O)NC[C@H]1O[C@@H](O[C@@H]2[C@@H](O)[C@H](N)C[C@H](N)[C@H]2O[C@H]2O[C@H](CN)[C@@H](O)[C@H](O)[C@H]2N)[C@H](O)[C@@H]1O[C@H]1O[C@@H](CN)[C@@H](O)[C@H](O)[C@H]1N | 16 (≈ 23.4 µM) | 1 (≈ 1.46 µM) | 16 (≈ 23.4 µM) | 16 (≈ 23.4 µM) | ≥ 2000 | 63 | 0.82 | 0.41 | 0.65 | 64 (≈ 93.5 µM)
